These results are taken from ChEMBL document CHEMBL1821581, “Synthesis, antiproliferative activities and in vitro biological evaluation of novel benzofuransulfonamide derivatives” (Bioorg Med Chem Lett, 2011).

The test system of assay [1] is NCI-H460. The assay is described as follows: Antiproliferative activity against human NCI-H460 cells after 48 hrs by MTT assay. The class given is functional, cell-based. The note with it: NCI-H460, 48 h. In outline: (§1)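 Cells seeded at 2000/well, cultured 24 h, then exposed to compounds 48 h. MTT (10 mg/mL stock, 10 µL/well) added for 2.5 h at 37 °C; supernatant removed, DMSO added 15–20 min, absorbance read at 570 nm. IC50 reported as mean of three independent experiments.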
In general terms: Tetrazolium dyes change colour on reduction, which living cells bring about.

For another assay, the system named is PC-3. Put plainly: Antiproliferative activity against human PC3 cells after 48 hrs by MTT assay. The class given is functional, cell-based. The note with it: PC-3, 48 h. In a few lines: as §1
For another assay, the system named is HepG2. Put plainly: Antiproliferative activity against human HepG2 cells after 48 hrs by MTT assay. The note with it: HepG2, 48 h. It is filed as functional, cell-based. In outline:
as §1

The subject of the next assay is HeLa. The assay is described as follows: Antiproliferative activity against human HeLa cells after 48 hrs by MTT assay. It is filed as functional, cell-based. In a few lines: as §1
For assay [2], the system named is NCI-H460. Put plainly: Induction of apoptosis in human NCI-H460 cells at 10 uM after 48 hrs using annexin V-FITC and propidium iodine staining by flow cytometric analysis (reference value: 3.82%). It is filed as functional.
For assay [3], the system named is NCI-H460. Put plainly: Induction of apoptosis in human NCI-H460 cells at 2.5 uM after 48 hrs using annexin V-FITC and propidium iodine staining by flow cytometric analysis (reference value: 3.82%). It is filed as functional. In general terms: In flow cytometry, cells or beads pass a laser one at a time.

pIC50: −log10 of the molar value. A value given as a limit tells only on which side of the number the result lay.

In general, pIC50 refers to the negative decadic logarithm of the IC50, by convention in mol/L. A low value points to a high IC50. With `Cc1c(C(=O)c2ccccc2)oc2ccc(NC(=O)c3ccc(F)cc3)cc12`, the pIC50 with NCI-H460 [1] is 4.81; in the assay on PC-3 it was 4.87; with HepG2, 4.51; with HeLa, 4.73.

Take `CCOC(=O)c1oc2ccc(S(=O)(=O)Nc3ccc(F)cc3)cc2c1C`: the pIC50 is 5.38 with NCI-H460 [1], 5.07 in the assay with PC-3, 5.12 in the assay on HepG2 and 5.03 in the assay on HeLa. In addition, the figures for the Activity in the assay with NCI-H460 [2] and in the assay with NCI-H460 [3] were 41.09% and 33.88%, respectively.

`CC(=O)Nc1ccc2oc(C(=O)c3ccccc3)c(C)c2c1`: the negative logarithm of the IC50 (pIC50) with NCI-H460 [1], with PC-3, in the assay on HepG2 and in the assay on HeLa was < 4.40 throughout.

Consider `CCOC(=O)c1oc2ccc(NS(=O)(=O)c3ccc(F)cc3)cc2c1C`, for which the pIC50 in the assay on NCI-H460 [1] was 5.05; in the assay with PC-3, 4.80; with HepG2 it was 5.25; with HeLa, 4.91.

`Cc1c(C(=O)c2ccccc2)oc2ccc(NS(=O)(=O)c3ccc(F)cc3)cc12`: the pIC50 in the assay on NCI-H460 [1] is 4.46; with PC-3 it was 4.42; in the assay with HepG2 it was 4.62; with HeLa it was 4.97.

As to `Cc1c(C(=O)c2ccccc2)oc2ccc(S(=O)(=O)Nc3ccc(F)cc3)cc12`, the pIC50 in the assay on NCI-H460 [1] was 4.65; in the assay on PC-3, 4.66; with HepG2, 4.49; with HeLa, 4.81.
